ChEMBL document CHEMBL2010781, “2-Amidino analogs of glycine-amiloride conjugates: inhibitors of urokinase-type plasminogen activator” (Bioorg Med Chem Lett, 2012)
The source made the active and inactive calls. The calls are words filed in the database; no cut-off is given here.

What was measured:
[1] = molecular target: Tissue-type plasminogen activator (Homo sapiens, UniProt P00750); assay: Inhibition of tPA using CH3SO2-D-HHT-Gly-Arg-pNA as substrate by spectrophotometry
Plasminogen = Plasminogen (Homo sapiens, UniProt P00747); assay: Inhibition of plasmin using tosyl-Gly-Pro-Lys-pNA as substrate by spectrophotometry
[2] = molecular target: Urokinase-type plasminogen activator (Homo sapiens, UniProt P00749); assay: Inhibition of urokinase-type plasminogen activator using Glt-Gly-Arg-AMC as substrate by spectrofluorometry
[3] = Inhibition of trypsin using tosyl-Gly-Pro-Lys-pNA as substrate by spectrophotometry
U-87MG ATCC = assay: Cytotoxicity against human U87 cells by lactate dehydrogenase assay; assay type: functional, cell-based
How it was run: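 Cytotoxicity was read as release of cytosolic LDH from dying cells, following the kit manufacturer's protocol.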

[4] = Cytotoxicity against human U87 cells at 250 uM after 24 hrs by lactate dehydrogenase assay; assay type: functional, U-87MG ATCC
How it was run: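 Human U87 glioma cells seeded at ten thousand per well and exposed to drug for 24–48 h at 37°C under 5% CO2. Cell death was read as cytosolic lactate dehydrogenase released from dying cells, assayed following the kit manufacturer's protocol.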

[5] = Cytotoxicity against human U87 cells at 250 uM after 72 hrs by lactate dehydrogenase assay; assay type: functional, U-87MG ATCC
How it was run: (§1)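 Cell death was scored as cytosolic LDH released into the medium, using the kit manufacturer's LDH protocol.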

[6] = Cytotoxicity against human U87 cells at 100 uM after 72 hrs by lactate dehydrogenase assay; assay type: functional, U-87MG ATCC; conditions: in the assay text read “24 hrs” for “72 hrs”
How it was run: as §1

Sequence of Tissue-type plasminogen activator (P00750 whole entry): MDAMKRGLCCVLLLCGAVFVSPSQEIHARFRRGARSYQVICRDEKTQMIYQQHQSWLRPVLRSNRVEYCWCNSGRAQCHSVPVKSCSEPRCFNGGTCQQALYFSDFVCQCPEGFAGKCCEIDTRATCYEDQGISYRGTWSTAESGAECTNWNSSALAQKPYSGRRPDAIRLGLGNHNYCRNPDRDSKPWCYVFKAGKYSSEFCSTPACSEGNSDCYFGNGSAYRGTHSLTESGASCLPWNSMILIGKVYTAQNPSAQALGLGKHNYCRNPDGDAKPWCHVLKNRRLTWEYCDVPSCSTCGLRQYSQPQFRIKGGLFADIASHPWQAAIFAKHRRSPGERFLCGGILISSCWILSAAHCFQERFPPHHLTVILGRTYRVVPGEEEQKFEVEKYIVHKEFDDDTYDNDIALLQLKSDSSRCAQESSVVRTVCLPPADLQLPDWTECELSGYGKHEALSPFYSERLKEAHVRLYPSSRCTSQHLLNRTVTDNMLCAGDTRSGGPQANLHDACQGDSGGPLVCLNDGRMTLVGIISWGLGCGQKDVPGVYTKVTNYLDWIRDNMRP
Sequence of Plasminogen (P00747 97-580 limits assumed): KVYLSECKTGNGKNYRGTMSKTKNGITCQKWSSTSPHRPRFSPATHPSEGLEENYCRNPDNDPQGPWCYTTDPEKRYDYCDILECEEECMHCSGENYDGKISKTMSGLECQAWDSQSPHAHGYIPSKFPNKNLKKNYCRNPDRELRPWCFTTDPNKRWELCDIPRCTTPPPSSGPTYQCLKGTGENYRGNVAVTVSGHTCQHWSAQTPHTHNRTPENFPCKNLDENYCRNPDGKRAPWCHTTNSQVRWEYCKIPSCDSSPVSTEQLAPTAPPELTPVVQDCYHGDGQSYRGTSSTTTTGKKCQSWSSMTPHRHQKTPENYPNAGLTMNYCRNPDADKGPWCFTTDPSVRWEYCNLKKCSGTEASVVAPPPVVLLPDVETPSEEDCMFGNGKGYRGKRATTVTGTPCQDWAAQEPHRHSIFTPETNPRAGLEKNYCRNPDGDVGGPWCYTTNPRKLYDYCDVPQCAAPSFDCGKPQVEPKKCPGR
Sequence of Plasminogen (P00747 581-810 limits assumed): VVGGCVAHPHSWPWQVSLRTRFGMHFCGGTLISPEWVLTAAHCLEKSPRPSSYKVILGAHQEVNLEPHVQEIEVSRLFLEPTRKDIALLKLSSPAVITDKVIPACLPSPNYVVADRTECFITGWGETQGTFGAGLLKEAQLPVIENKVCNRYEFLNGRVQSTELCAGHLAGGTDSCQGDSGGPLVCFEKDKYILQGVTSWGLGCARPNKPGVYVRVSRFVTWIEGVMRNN

Compound	IC50 [1]	IC50 (Plasminogen)	IC50 [2]	IC50 [3]	Activity (U-87MG ATCC)	Activity [4]	Activity [5]	Activity [6]
N=C(NO)c1nc(Cl)c(NCC(=O)O)nc1N	> 250 µM	> 250 µM	231 µM					
NC(N)=NC(=O)c1ncc(NCC(=O)O)nc1N	> 250 µM	> 250 µM	47 µM	> 250 µM	inactive			
N=C(NO)c1ncc(NCC(=O)O)nc1N	> 250 µM		279 µM					
N=C(N)NC(=O)c1nc(Cl)c(NCC(=O)O)nc1N	> 250 µM	> 250 µM	17 µM	> 250 µM	inactive			
N=C(N)c1ncc(NCC(=O)O)nc1N	> 250 µM	> 250 µM	212 µM	> 250 µM	inactive			
N=C(N)NC(=O)c1nc(Cl)c(N)nc1N [AMILORIDE]	220 µM	> 250 µM		> 250 µM		50%		
N=C(N)c1nc(Cl)c(NCC(=O)O)nc1N	> 250 µM		237 µM	> 250 µM	inactive			
N/C(=N\O)c1nc(Cl)c(NCC(=O)O)nc1N				> 250 µM	inactive			
N/C(=N\O)c1ncc(NCC(=O)O)nc1N				> 250 µM	inactive			

Second part, led by results:

IC50 [1]	IC50 (Plasminogen)	IC50 [2]	IC50 [3]	Compound	Activity (U-87MG ATCC)	Activity [4]	Activity [5]	Activity [6]
200 µM	> 250 µM	74 µM		N=C(NO)c1nc(Cl)c(NCC(=O)OCc2ccccc2)nc1N				
200 µM	> 250 µM	4 µM	> 250 µM	N=C(N)c1nc(Cl)c(NCC(=O)OCc2ccccc2)nc1N			50%	
			> 250 µM	N/C(=N\O)c1nc(Cl)c(NCC(=O)OCc2ccccc2)nc1N	inactive			
> 190 µM	> 250 µM	3 µM	> 250 µM	NC(N)=NC(=O)c1nc(Cl)c(NCC(=O)OCc2ccccc2)nc1N				50%
> 250 µM		69 µM	> 250 µM	NC(=O)c1nc(Cl)c(NCC(=O)OCc2ccccc2)nc1N				
